Published values of several laboratories.
Lines come from different studies, so protocols differ.
LRRK2 G2019S: Leucine-rich repeat serine/threonine-protein kinase 2 (LRRK2, Homo sapiens, UniProt Q5S007, G2019S)
LRRK2: Leucine-rich repeat serine/threonine-protein kinase 2 (LRRK2, Homo sapiens, UniProt Q5S007)

| SMILES | target | assay | setting | endpoint | value |
| --- | --- | --- | --- | --- | --- |
| O=C(O)[C@H]1[C@H](Cn2nnc3ccccc3c2=O)CC[C@@H]1C(=O)c1ccc(OCCC2CCOCC2)cc1 | LRRK2 G2019S | cell-free assay, competition with immobilised ligand | 1 µM | remaining binding | 100% |
| O=C(Nc1cnn(-c2csc(C(=O)NC3COC3)c2)c1)Nc1ccccc1Cl | LRRK2 | enzyme activity, inhibitor | 5 µM | remaining activity | 88.2% |
| N#CCCc1ccc2c(c1)-c1[nH]c3ccc([N+](=O)[O-])cc3c1CC(=O)N2 | LRRK2 | cell-free assay | 0.5 µM | remaining signal | 73.8% |
| O=C(NCc1ncc(C(F)(F)F)cc1Cl)c1ccc2c(c1)C1(CCS(=O)(=O)CC1)[C@H](C1CC1)N2S(=O)(=O)c1ccc(F)cc1 | LRRK2 G2019S | cell-free assay, competition with immobilised ligand | 1 µM | remaining binding | 100% |
| Nc1ncnc2occ(-c3ccc(NC(=O)Nc4cc(C(F)(F)F)ccc4F)cc3)c12 | LRRK2 | cell-free assay, inhibitor | 20 µM | remaining signal | 5.2% |
| CC(C)(C)c1nc2c(s1)c1nc(N)ncc1c1ccc(NS(=O)(=O)c3c(F)cccc3F)c(F)c12 | LRRK2 | enzyme activity, inhibitor, radiometric | 1 µM | remaining activity | 93% |
| COc1cc(Cl)c(C(=O)N[C@@H](CN[C@H]2CC[C@@H](N)CC2)Cc2ccc(C#N)cc2)cc1-c1ccc(CN[C@H](C)c2ccc(C)cc2)o1 | LRRK2 | enzyme activity, inhibitor | 1 µM | remaining activity | 104% |
| COc1cc2nccc(Oc3ccc(NC(=O)c4c5n(n(-c6ccc(F)cc6)c4=O)CCCC5)cc3)c2cc1OC | LRRK2 | enzyme activity, inhibitor | 0.1 µM | inhibition | 0% |
| CCN(CC)CCNC(=O)c1c(C)[nH]c(/C=C2\C(=O)Nc3ccc(F)cc32)c1C | LRRK2 | cell-free assay | 0.5 µM | remaining signal | 3.34% |
| Cc1ccc(C(=O)Nc2ccc(CN3CCN(C)CC3)c(C(F)(F)F)c2)cc1C#Cc1cnc2cccnn12 | LRRK2 | enzyme activity, inhibitor | 23.5 nM | remaining activity | 83% |
| Cc1ccc(NC(=O)c2ccc(CN3CCN(C)CC3)cc2)cc1Nc1nc(-c2cccnc2)cs1 | LRRK2 | cell-free assay | 0.5 µM | remaining signal | 107% |
| FC(F)(F)c1ccc2c(c1)nc(-c1cccnc1)n2C1CC1 | LRRK2 G2019S | cell-free assay, competition with immobilised ligand | 1 µM | remaining binding | 100% |
| COc1cc(-c2cc(-c3ccc(N4CCNCC4)cc3)cnc2N)cc(OC)c1OC | LRRK2 | enzyme activity, inhibitor | 0.1 µM | inhibition | 6% |
| Cc1cc(NC(=O)c2cccc3cc(-c4cccc5[nH]nc(N)c45)ccc23)ccc1F | LRRK2 | enzyme activity, inhibitor | 0.1 µM | activity vs control | 98% |
| COc1ccc2c(c1)O[C@@H](c1ccc(OC)c(OC)c1)C[C@H]2NC(=O)C1(c2ccc3c(c2)OC(F)(F)O3)CC1 | LRRK2 | cell-free assay, competition with immobilised ligand | 1 µM | remaining binding | 87% |
| Cc1ccc(NC(=O)c2ccc(C)c(C(F)(F)F)c2)cc1C#Cc1nn(C2CCC(O)CC2)c2ncnc(N)c12 (stereo not drawn) | LRRK2 | cell-free assay | 10 µM | remaining signal | 15% |
| Cc1c(NC(=O)c2cc(C(N)=O)nc3cc(F)ccc23)c(C(F)(F)F)nn1Cc1ccc(C(C)(C)C)cc1 | LRRK2 G2019S | cell-free assay, competition with immobilised ligand | 1 µM | remaining binding | 100% |
| CN(C)C1CCN(CC#Cc2nn(C3CCCC3)c3nc(NCc4ccccc4)ncc23)C1 (stereo not drawn) | LRRK2 | enzyme activity, inhibitor, FRET | 0.1 µM | inhibition | -1% |
